In ChEMBL document CHEMBL1157490, “Imidazopyridines as VLA-4 integrin antagonists” (Bioorg Med Chem Lett, 2008):

Key:
[1] = target: Integrin alpha-4/beta-1 (Homo sapiens, UniProt P05556+P13612); assay: Inhibition of integrin alpha4beta1 receptor in human whole blood by flow cytometry
How it was run: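 Human whole blood incubated with 3 mM MnCl2 and streptavidin-FITC, with or without 10 μg/mL biotinylated dimeric hVCAM-mFc. Compound added from tripling dilutions in TBS, 30 min at room temperature with shaking. Red cells lysed, leukocytes pelleted, washed twice in TBS and analysed by flow cytometry for bound VCAM; IC50 derived.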

[2] = Metabolic stability in mouse microsomes assessed as intrinsic clearance at 0.5 uM; format: ADME, Microsome
[3] = target: Cytochrome P450 2C9 (Homo sapiens, UniProt P11712); assay: Inhibition of CYP2C9; format: ADME
Cytochrome P450 2C9, sequence (P11712 whole entry): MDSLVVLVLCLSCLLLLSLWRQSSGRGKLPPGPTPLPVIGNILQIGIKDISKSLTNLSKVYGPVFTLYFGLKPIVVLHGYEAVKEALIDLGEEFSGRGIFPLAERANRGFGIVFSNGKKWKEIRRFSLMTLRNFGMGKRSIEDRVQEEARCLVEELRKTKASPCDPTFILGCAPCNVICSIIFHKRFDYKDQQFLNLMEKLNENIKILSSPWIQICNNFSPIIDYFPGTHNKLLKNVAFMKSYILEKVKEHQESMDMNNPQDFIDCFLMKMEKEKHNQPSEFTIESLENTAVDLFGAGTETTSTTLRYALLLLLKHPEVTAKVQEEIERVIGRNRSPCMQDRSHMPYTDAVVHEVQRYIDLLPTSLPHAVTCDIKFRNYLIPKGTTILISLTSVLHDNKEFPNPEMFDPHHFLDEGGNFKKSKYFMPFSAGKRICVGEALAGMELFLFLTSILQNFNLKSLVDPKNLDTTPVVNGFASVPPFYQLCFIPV

[4] = target: Cytochrome P450 3A4 (Homo sapiens, UniProt P08684); assay: Inhibition of CYP3A4; format: ADME
Cytochrome P450 3A4, sequence (P08684 whole entry): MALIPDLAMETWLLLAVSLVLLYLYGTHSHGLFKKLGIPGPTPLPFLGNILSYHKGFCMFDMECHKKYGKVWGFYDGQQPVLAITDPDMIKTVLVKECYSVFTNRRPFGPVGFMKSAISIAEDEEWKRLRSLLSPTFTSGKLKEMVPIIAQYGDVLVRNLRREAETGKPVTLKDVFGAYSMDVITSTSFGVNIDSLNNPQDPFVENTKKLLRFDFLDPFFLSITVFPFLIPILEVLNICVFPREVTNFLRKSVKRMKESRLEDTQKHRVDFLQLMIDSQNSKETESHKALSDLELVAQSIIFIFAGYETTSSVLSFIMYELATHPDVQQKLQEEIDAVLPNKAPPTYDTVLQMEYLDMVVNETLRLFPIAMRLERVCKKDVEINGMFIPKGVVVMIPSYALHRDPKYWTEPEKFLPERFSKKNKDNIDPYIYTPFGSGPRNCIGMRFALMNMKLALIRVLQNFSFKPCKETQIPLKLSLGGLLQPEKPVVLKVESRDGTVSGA

[5] = Metabolic stability in rat microsomes assessed as intrinsic clearance at 0.5 uM; format: ADME, Microsome
[6] = Metabolic stability in human microsomes assessed as intrinsic clearance at 0.5 uM; format: ADME, Microsome
[7] = target: Cytochrome P450 2D6 (Homo sapiens, UniProt P10635); assay: Inhibition of CYP2D6; format: ADME
Cytochrome P450 2D6, sequence (P10635 whole entry): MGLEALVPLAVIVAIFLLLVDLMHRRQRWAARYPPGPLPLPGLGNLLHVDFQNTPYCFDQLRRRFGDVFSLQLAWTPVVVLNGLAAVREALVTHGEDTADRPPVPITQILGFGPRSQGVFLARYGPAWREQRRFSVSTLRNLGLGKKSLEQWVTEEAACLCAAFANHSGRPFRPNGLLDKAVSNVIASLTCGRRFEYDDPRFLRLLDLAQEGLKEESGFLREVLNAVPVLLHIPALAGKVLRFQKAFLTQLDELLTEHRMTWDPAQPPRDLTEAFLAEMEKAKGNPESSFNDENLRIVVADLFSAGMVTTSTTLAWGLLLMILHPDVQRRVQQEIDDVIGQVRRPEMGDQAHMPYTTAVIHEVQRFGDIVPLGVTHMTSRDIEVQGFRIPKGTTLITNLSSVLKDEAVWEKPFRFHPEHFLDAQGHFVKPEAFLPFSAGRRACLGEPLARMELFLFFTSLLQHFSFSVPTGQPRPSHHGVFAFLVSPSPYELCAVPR

[8] = target: T1, Cytochrome P450 1A2 (Homo sapiens, UniProt P05177); assay: Inhibition of CYP1A2; format: ADME
T1 sequence (P05177 whole entry): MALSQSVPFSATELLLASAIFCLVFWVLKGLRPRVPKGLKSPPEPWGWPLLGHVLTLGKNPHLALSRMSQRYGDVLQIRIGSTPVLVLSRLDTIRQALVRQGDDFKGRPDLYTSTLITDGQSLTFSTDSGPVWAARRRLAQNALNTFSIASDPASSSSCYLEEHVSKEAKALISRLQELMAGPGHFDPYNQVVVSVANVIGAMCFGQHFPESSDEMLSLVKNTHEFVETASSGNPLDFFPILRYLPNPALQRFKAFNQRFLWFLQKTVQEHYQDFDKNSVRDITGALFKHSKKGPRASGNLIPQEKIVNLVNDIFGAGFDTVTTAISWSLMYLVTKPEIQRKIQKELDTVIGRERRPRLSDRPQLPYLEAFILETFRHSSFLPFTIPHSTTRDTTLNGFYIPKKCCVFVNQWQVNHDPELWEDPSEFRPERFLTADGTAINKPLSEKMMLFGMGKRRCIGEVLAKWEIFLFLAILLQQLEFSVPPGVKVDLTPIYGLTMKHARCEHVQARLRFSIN

Integrin alpha-4/beta-1, sequence (P05556 whole entry): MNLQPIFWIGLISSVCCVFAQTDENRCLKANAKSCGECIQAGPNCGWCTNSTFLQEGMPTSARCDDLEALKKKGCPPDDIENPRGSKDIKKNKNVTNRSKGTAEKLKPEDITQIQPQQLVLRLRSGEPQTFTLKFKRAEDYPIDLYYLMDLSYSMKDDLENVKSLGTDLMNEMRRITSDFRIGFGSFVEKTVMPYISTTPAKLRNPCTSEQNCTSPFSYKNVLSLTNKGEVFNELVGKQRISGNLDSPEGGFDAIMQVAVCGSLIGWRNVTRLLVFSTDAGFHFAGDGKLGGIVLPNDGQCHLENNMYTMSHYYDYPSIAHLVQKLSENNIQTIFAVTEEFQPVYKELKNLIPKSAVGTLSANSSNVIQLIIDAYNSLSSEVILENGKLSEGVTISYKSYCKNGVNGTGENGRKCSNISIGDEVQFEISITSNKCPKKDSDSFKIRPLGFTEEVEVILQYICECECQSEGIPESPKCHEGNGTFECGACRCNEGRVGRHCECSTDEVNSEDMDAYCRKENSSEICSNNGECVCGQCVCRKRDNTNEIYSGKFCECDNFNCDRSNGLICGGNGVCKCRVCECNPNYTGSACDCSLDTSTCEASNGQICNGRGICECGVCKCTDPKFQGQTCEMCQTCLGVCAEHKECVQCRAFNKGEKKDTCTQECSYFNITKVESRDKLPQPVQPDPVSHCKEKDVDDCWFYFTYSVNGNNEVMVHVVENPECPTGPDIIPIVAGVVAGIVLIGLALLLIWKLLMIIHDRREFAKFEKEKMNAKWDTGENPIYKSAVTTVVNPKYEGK
Integrin alpha-4/beta-1, sequence (P13612 whole entry): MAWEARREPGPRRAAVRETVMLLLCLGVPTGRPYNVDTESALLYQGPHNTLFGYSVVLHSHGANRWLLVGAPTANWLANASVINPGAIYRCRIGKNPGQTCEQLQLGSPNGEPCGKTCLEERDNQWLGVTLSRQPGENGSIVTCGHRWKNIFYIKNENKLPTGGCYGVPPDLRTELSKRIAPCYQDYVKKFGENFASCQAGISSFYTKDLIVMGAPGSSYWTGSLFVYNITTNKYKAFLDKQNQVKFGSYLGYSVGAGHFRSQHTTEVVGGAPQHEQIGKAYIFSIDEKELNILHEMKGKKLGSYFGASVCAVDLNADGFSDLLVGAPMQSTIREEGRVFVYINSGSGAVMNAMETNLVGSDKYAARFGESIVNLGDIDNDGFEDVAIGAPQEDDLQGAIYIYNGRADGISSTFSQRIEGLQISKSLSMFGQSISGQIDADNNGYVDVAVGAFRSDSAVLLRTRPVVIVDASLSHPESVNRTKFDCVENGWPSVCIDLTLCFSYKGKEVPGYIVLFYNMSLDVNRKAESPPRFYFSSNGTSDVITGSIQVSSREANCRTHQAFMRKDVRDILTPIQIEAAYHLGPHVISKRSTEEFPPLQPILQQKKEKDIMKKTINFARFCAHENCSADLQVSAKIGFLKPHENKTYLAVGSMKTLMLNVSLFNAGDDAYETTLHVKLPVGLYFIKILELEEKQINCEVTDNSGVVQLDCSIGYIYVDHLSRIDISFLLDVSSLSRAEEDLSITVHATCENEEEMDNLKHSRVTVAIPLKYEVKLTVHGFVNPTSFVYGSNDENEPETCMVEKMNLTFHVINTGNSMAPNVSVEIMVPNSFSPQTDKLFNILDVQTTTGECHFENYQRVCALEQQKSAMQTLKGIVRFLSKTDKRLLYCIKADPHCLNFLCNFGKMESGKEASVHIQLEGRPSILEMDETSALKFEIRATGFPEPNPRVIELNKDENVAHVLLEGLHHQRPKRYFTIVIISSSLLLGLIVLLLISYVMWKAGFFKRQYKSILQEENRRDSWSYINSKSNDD

Compound | IC50 [1] [nM] | also measured
O=C(O)[C@H](Cc1ccc(-n2c(-c3ccccc3)nc3cccnc32)cc1)NC1=C(Br)C(=O)C12CCCCC2 | 71 | –
CN(C)c1ccnc(-c2nc3cccnc3n2-c2ccc(C[C@H](NC3=C(Br)C(=O)C34CCCCC4)C(=O)O)cc2)c1 | 46 | –
O=C(O)[C@H](Cc1ccc(-n2c(-c3ccc(N4CCCCC4)nc3)nc3cccnc32)cc1)NC1=C(Br)C(=O)C12CCCCC2 | 83 | –
O=C(O)[C@H](Cc1ccc(-n2c(-c3cccnc3)nc3cc(F)ccc32)cc1)NC1=C(Br)C(=O)C12CCCCC2 | 2680 | –
O=C(O)[C@H](Cc1ccc(-n2c(-c3cccnc3)nc3cnccc32)cc1)NC1=C(Cl)C(=O)C12CCCCC2 | 504 | –
O=C(O)[C@H](Cc1ccc(-n2c(-c3cccnc3)nc3cnccc32)cc1)NC1=CC(=O)C12CCCCC2 | 1620 | –
CN(C)c1ccc(-c2nc3cccnc3n2-c2ccc(C[C@H](NC3=C(Br)C(=O)C34CCCCC4)C(=O)O)cc2)cn1 | 22 | –
CC1(C)C(=O)C(Cl)=C1N[C@@H](Cc1ccc(-n2c(-c3cccnc3)nc3cccnc32)cc1)C(=O)O | 19 | –
CC1(C)C(=O)C=C1N[C@@H](Cc1ccc(-n2c(-c3cccnc3)nc3cccnc32)cc1)C(=O)O | 126 | –
O=C(O)[C@H](Cc1ccc(-n2c(C3CCCC3)nc3cccnc32)cc1)NC1=C(Br)C(=O)C12CCCCC2 | 14 | –
O=C(O)[C@H](Cc1ccc(-n2c(C3CCNCC3)nc3cccnc32)cc1)NC1=C(Br)C(=O)C12CCCCC2 | 13 | –
O=C(O)[C@H](Cc1ccc(-n2c(-c3cccnc3)nc3cccnc32)cc1)NC1=CC(=O)C12CCCCC2 | 24 | –
O=C(O)[C@H](Cc1ccc(-n2c(-c3cccnc3)nc3cnccc32)cc1)NC1=C(Br)C(=O)C12CCCCC2 | 236 | –
O=C(O)[C@H](Cc1ccc(-n2c(C(F)(F)F)nc3cccnc32)cc1)NC1=C(Br)C(=O)C12CCCCC2 | 22 | –
Cc1nc2cccnc2n1-c1ccc(C[C@H](NC2=C(Br)C(=O)C23CCCCC3)C(=O)O)cc1 | 570 | –
O=C(O)[C@H](Cc1ccc(-n2c(C3CCC3)nc3cccnc32)cc1)NC1=C(Br)C(=O)C12CCCCC2 | 18 | –
O=C(O)[C@H](Cc1ccc(-n2c(C3CC3)nc3cccnc32)cc1)NC1=C(Br)C(=O)C12CCCCC2 | 95 | –

Stronger by IC50 [1], values ahead:

IC50 [1] [nM] | Compound | also measured
9 | CC(C)c1nc2cccnc2n1-c1ccc(C[C@H](NC2=C(Br)C(=O)C23CCCCC3)C(=O)O)cc1 | microsomal CLint at 0.5 µM [2]: 14 µL/min/mg; IC50 [3]: 18000 nM; IC50 [4]: 79000 nM; microsomal CLint at 0.5 µM [5]: 38 µL/min/mg; microsomal CLint at 0.5 µM [6]: 4 µL/min/mg; IC50 [7]: > 100000 nM; IC50 [8]: > 100000 nM
10 | CC1(C)C(=O)C(Br)=C1N[C@@H](Cc1ccc(-n2c(-c3cccnc3)nc3cccnc32)cc1)C(=O)O | –
9 | CNc1ccc(-c2nc3cccnc3n2-c2ccc(C[C@H](NC3=C(Br)C(=O)C34CCCCC4)C(=O)O)cc2)cn1 | –
11 | CC(C)Cc1nc2cccnc2n1-c1ccc(C[C@H](NC2=C(Br)C(=O)C23CCCCC3)C(=O)O)cc1 | –
10 | O=C(O)[C@H](Cc1ccc(-n2c(C3COCCN3)nc3cccnc32)cc1)NC1=C(Br)C(=O)C12CCCCC2 (stereo partly specified) | –
3 | O=C(O)[C@H](Cc1ccc(-n2c(C3CCCCN3)nc3cccnc32)cc1)NC1=C(Br)C(=O)C12CCCCC2 (stereo partly specified) | –
2 | CC(C)SC1=C(N[C@@H](Cc2ccc(-n3c(-c4cccnc4)nc4cccnc43)cc2)C(=O)O)C2(CCCCC2)C1=O | –
3 | CC(C)(C)c1nc2cccnc2n1-c1ccc(C[C@H](NC2=C(Br)C(=O)C23CCCCC3)C(=O)O)cc1 | –
11 | CSCCc1nc2cccnc2n1-c1ccc(C[C@H](NC2=C(Br)C(=O)C23CCCCC3)C(=O)O)cc1 | –
2 | O=C(O)[C@H](Cc1ccc(-n2c(C3(C(F)(F)F)CC3)nc3cccnc32)cc1)NC1=C(Br)C(=O)C12CCCCC2 | microsomal CLint at 0.5 µM [2]: 15 µL/min/mg; IC50 [3]: 8000 nM; IC50 [4]: 10000 nM; microsomal CLint at 0.5 µM [5]: 52 µL/min/mg; microsomal CLint at 0.5 µM [6]: 6 µL/min/mg; IC50 [7]: > 100000 nM; IC50 [8]: > 100000 nM
6 | O=C(O)[C@H](Cc1ccc(-n2c(C3CCCNC3)nc3cccnc32)cc1)NC1=C(Br)C(=O)C12CCCCC2 (stereo partly specified) | –
2 | CSC1=C(N[C@@H](Cc2ccc(-n3c(-c4cccnc4)nc4cccnc43)cc2)C(=O)O)C2(CCCCC2)C1=O | –
8 | O=C(O)[C@H](Cc1ccc(-n2c(-c3ccc(C(F)(F)F)nc3)nc3cccnc32)cc1)NC1=C(Br)C(=O)C12CCCCC2 | –
3 | O=C(O)[C@H](Cc1ccc(-n2c(-c3cccnc3)nc3cccnc32)cc1)NC1=C(Br)C(=O)C12CCCCC2 | microsomal CLint at 0.5 µM [2]: 11 µL/min/mg; IC50 [3]: 10000 nM; IC50 [4]: 62000 nM; microsomal CLint at 0.5 µM [5]: 48 µL/min/mg; microsomal CLint at 0.5 µM [6]: < 1 µL/min/mg; IC50 [7]: > 100000 nM; IC50 [8]: > 100000 nM
8 | O=C(O)[C@H](Cc1ccc(-n2c(CC3CC3)nc3cccnc32)cc1)NC1=C(Br)C(=O)C12CCCCC2 | –
10 | N#CCc1nc2cccnc2n1-c1ccc(C[C@H](NC2=C(Br)C(=O)C23CCCCC3)C(=O)O)cc1 | –
7 | O=C(O)[C@H](Cc1ccc(-n2c(-c3cccnc3)nc3cccnc32)cc1)NC1=C(Cl)C(=O)C12CCCCC2 | –
3 | O=C(O)[C@H](Cc1ccc(-n2c(-c3ccc(Cl)nc3)nc3cccnc32)cc1)NC1=C(Br)C(=O)C12CCCCC2 | –
